We go through twelve molecules from ChEMBL document CHEMBL1156353, “Synthetic secofriedelane and friedelane derivatives as inhibitors of human lymphocyte proliferation and growth of human cancer cell lines in vitro” (J Nat Prod, 2001).

One data set deals with NCI-H460. Kind of data set: Cytotoxicity against human NCI-H460 cells by SRB assay. It counts as functional. Summed up:
(§1)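 Lines from NCI, kept adherent in RPMI-1640 with 5% heat-inactivated FBS, 2 mM glutamine, 50 µg/mL gentamicin, 37 °C, 5% CO2; plated at densities ensuring exponential growth. Growth measured by NCI screening protocol with sulforhodamine B staining; GI50 per NCI method, means ± SEM from 3-6 independent experiments in duplicate. Compounds from DMSO stocks.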

Data set [1] can be described thus: (§2) Inhibition of PHA-induced human T cell proliferation after 24 hrs by MTT assay. It counts as functional, cell-based. In short, it runs like this:
(§3)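 Human peripheral blood mononuclear cells (Histopaque-1077 isolation) stimulated with PHA 10 µg/mL as T-mitogen, in RPMI-1640 with 10% heat-inactivated FBS, 2 mM glutamine; compounds from DMSO stocks; colorimetric MTT read-out; cyclosporin A positive control. IC50 as means ± SEM from 3-6 independent experiments in duplicate.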

The subject of data set [2] is T-cell. Described as §2. It counts as functional, cell-based. In short, it runs like this:
as §3

The subject of the next data set is UACC-62. The experiment in a line: Cytotoxicity against human UACC62 cells by SRB assay. It counts as functional. In short, it runs like this:
as §1

In the next data set the test system is SF-268. Kind of data set: Cytotoxicity against human SF268 cells by SRB assay. The class given is functional. In short, it runs like this: as §1
The subject of another data set is MCF7. Kind of data set: Cytotoxicity against human MCF7 cells by SRB assay. The class given is functional. Summed up: as §1
Data set [3] can be described thus: Cytotoxicity against human T cells assessed as cell viability at IC50 after 24 hrs by MTT assay. The class given is cell-based. As to conditions: read-out: Activity. In short, it runs like this:
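Peripheral blood mononuclear cells from healthy volunteers (Histopaque-1077), (2-3) × 10⁶ cells/mL in RPMI-1640 with 10% heat-inactivated FBS, 2 mM glutamine, gentamicin, exposed 24 h to compound; MTT (1 mg/mL) 4 h, formazan dissolved in SDS/DMF pH 4.7 overnight at 37 °C, OD 550 nm. Viability as % of unexposed cells; below 70% counted as toxic.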

The subject of another data set is TK-10. Kind of data set: Cytotoxicity against human TK10 cells by SRB assay. It counts as functional. Summed up:
as §1

Data set [4] deals with T-cell. The experiment in a line: Inhibition of PHA-induced human T cell proliferation at 100 uM after 24 hrs by MTT assay. It counts as functional, cell-based.

Calls of active or inactive are those of the source. The rule behind the calls is not given here. Some results are limits rather than exact numbers.

Take `C[C@H]1[C@@H](O)[C@H](O)C[C@@H]2[C@]1(C)CC[C@H]1[C@@]2(C)CC[C@@]2(C)[C@@H]3CC(C)(C)CC[C@]3(C)CC[C@]12C` [PACHYSANDIOL A]: the concentration for 50% growth inhibition (GI50) in the data set on NCI-H460 came to 79.4 µM; in the data set on UACC-62 it was 83.3 µM; with SF-268, 15.5 µM; with MCF7, 66.4 µM; in the data set on TK-10, 95.7 µM. Besides, the midpoint of inhibition in data set [1], the IC50, lay at 79.1 µM. In the data set with T-cell [2], the Activity result is “Dose-dependent effect”. In addition, the viability at 24 h in data set [3] is 113%.

Take `C[C@H]1C(=O)[C@H](O)C[C@@H]2[C@]1(C)CC[C@H]1[C@@]2(C)CC[C@@]2(C)[C@@H]3CC(C)(C)CC[C@]3(C)CC[C@]12C`: the GI50 worked out at 67.8 µM in the data set on NCI-H460; 86 µM in the data set with UACC-62; 95.8 µM in the data set on SF-268; 59.5 µM in the data set with MCF7; 90.5 µM with TK-10. The same molecule displayed an IC50 in [1] of 82.3 µM. In addition, in the data set with T-cell [2], the Activity result was “Dose-dependent effect”. Also, the viability at 24 h in data set [3] turned out to be 92.7%.

For the molecule `C[C@H]1[C@H](O)CC[C@@H]2[C@]1(C)CC[C@H]1[C@@]2(C)CC[C@@]2(C)[C@@H]3CC(C)(C)CC[C@]3(C)CC[C@]12C`, the GI50 with NCI-H460, with UACC-62, with SF-268, in the data set on MCF7 and in the data set with TK-10 was more than 100 µM each time. Besides, the outcome with T-cell [4] was inactive.

Take `C[C@H]1[C@@H](O)CC[C@@H]2[C@]1(C)CC[C@H]1[C@@]2(C)CC[C@@]2(C)[C@@H]3CC(C)(C)CC[C@]3(C)CC[C@]12C` [EPIFRIEDELINOL]: the GI50 with NCI-H460, in the data set with UACC-62, in the data set with SF-268, in the data set on MCF7 and with TK-10 was more than 100 µM each time. In addition, the outcome in the data set on T-cell [4] was inactive.

With `COC(=O)[C@H](C)[C@@]1(C)CC[C@H]2[C@@](C)(CC[C@@]3(C)[C@@H]4CC(C)(C)CC[C@]4(C)CC[C@]23C)[C@@H]1CC=O`, the GI50 in the data set on NCI-H460, with UACC-62, in the data set with SF-268, in the data set with MCF7 and in the data set with TK-10 was more than 100 µM in each case. In addition, in the data set with T-cell [4], the outcome was inactive.

Regarding `C[C@H]1C(=O)C=C[C@@H]2[C@]1(C)CC[C@H]1[C@@]2(C)CC[C@@]2(C)[C@@H]3CC(C)(C)CC[C@]3(C)CC[C@]12C`, the 50% growth inhibitory concentration (GI50) in the data set on NCI-H460, in the data set with UACC-62, in the data set with SF-268, in the data set on MCF7 and in the data set with TK-10 was more than 100 µM each time. Besides, the outcome in the data set on T-cell [4] was inactive.

For `CC(=O)O[C@@H]1CC[C@@H]2[C@](C)(CC[C@H]3[C@@]2(C)CC[C@@]2(C)[C@@H]4CC(C)(C)CC[C@]4(C)CC[C@]32C)[C@H]1C`, the result in the data set on T-cell [4] was inactive.

`C[C@H]1C(=O)CC[C@@H]2[C@]1(C)CC[C@H]1[C@@]2(C)CC[C@@]2(C)[C@@H]3CC(C)(C)CC[C@]3(C)CC[C@]12C` [FRIEDELINE]: the GI50 in the data set with NCI-H460, with UACC-62, in the data set on SF-268, in the data set on MCF7 and in the data set on TK-10 was more than 100 µM throughout. For the same molecule, the result in the data set with T-cell [4] was inactive.

Turning to `CC1=C(O)C(=O)C[C@H]2[C@]3(C)CC[C@@]4(C)[C@@H]5CC(C)(C)CC[C@]5(C)CC[C@]4(C)[C@H]3CC[C@]12C`, the GI50 in the data set on NCI-H460, with UACC-62, in the data set on SF-268, in the data set on MCF7 and in the data set with TK-10 was more than 100 µM in each case. Also, in the data set on T-cell [4], the outcome was inactive.

As for `C[C@H]1[C@H](O)C(=O)C[C@@H]2[C@]1(C)CC[C@H]1[C@@]2(C)CC[C@@]2(C)[C@@H]3CC(C)(C)CC[C@]3(C)CC[C@]12C`, the GI50 with NCI-H460, in the data set with UACC-62, in the data set with SF-268, in the data set on MCF7 and in the data set with TK-10 was more than 100 µM in each case. For the same molecule, in the data set with T-cell [4], the result was inactive.

On to `C[C@@H](C(=O)O)[C@@]1(C)CC[C@H]2[C@@](C)(CC[C@@]3(C)[C@@H]4CC(C)(C)CC[C@]4(C)CC[C@]23C)[C@@H]1CC=O`, for which the concentration for 50% growth inhibition (GI50) with NCI-H460 turned out to be 5.4 µM; in the data set on UACC-62 it was 9.9 µM; with SF-268, 17.2 µM; in the data set on MCF7, 7 µM; with TK-10, 10.1 µM. In data set [1], this molecule showed a half-inhibitory concentration (IC50) of 10.7 µM. In addition, the Activity entry with T-cell [2] is “Dose-dependent effect”. Moreover, in data set [3], the viability at 24 h was 89%.

For `COc1cccc2c1C(=O)c1c(O)c3c(c(O)c1C2=O)C[C@@](O)(C(=O)CO)C[C@@H]3O[C@H]1C[C@H](N)[C@H](O)[C@H](C)O1` [DOXORUBICIN], the GI50 was determined as 0.0081 µM in the data set with NCI-H460; 0.094 µM in the data set on UACC-62; 0.093 µM with SF-268; 0.055 µM in the data set on MCF7; 0.57 µM in the data set on TK-10.
